From ChEMBL document CHEMBL1145051, “Synthesis and biological evaluation of 3-alkoxy analogues of flavone-8-acetic acid” (J Med Chem, 2003) come the findings set out here.

One experiment relates to LoVo. Put plainly: In vitro cytotoxicity against the selected tumor cell line LoVoS arising from human colon adenocarcinoma was determined; not detected. It is filed as functional, cell-based.
`COc1c(-c2cccs2)oc2c(CC(=O)O)cccc2c1=O`: the 50% inhibitory concentration (IC50) result is “not detected”.

System in another experiment: not listed separately
Put plainly: Potency ratio was determined against murine macrophages versus FAA (Flavone acetic acid). It is filed as functional. The procedure, abridged: (§1)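 Ratio of reference IC50 (FAA or DMXAA) to analogue IC50 in the effector-cell coculture assay: mouse peritoneal macrophages or adherent human PBMC pretreated 24 h with drug, then C13* target cells added for 24 h, lysis by MTT. IC50 and ratios by Litchfield–Wilcoxon; three experiments in triplicate.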
With `CC(C)Oc1c(-c2ccccc2)oc2c(CC(=O)O)cccc2c1=O`, the Potency ratio came out at 1.3.
Same read-out and setting: the figure for `COc1cccc(-c2oc3c(CC(=O)O)cccc3c(=O)c2OC)c1` is 1.6; for `CCOc1c(-c2ccccc2)oc2c(CC(=O)O)cccc2c1=O` it is 0.7; for `COc1c(-c2cccc(Cl)c2)oc2c(CC(=O)O)cccc2c1=O` it is 1.2.
Same read-out and setting: the result for `COc1c(-c2ccccc2Cl)oc2c(CC(=O)O)cccc2c1=O` reads 1; that for `COc1c(-c2cccc(C)c2)oc2c(CC(=O)O)cccc2c1=O`, 1.2.

Another experiment deals with LoVo. Put plainly: In vitro cytotoxicity against the selected tumor cell line LoVoR arising from human colon adenocarcinoma was determined; not detected. It is filed as functional, cell-based.
With `CCOc1c(-c2ccccc2)oc2c(CC(=O)O)cccc2c1=O`, the 50% inhibitory concentration (IC50) entry is recorded as “not detected”.
On to `COc1c(-c2cccc(Cl)c2)oc2c(CC(=O)O)cccc2c1=O`, for which the IC50 entry is on record as “not detected”.
For `COc1c(-c2cccs2)oc2c(CC(=O)O)cccc2c1=O`, the IC50 entry was “not detected”.

For a further experiment, the species on record is Mus musculus. In words: Indirect antitumor effect was measured as cytotoxicity against murine macrophages; not detected. The experiment is classed as functional. The procedure, abridged:
(§2)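 Resident mouse peritoneal macrophages (heparinised PBS lavage, 2 h adherence) plated at 1 × 10^4 cells/well with a range of drug concentrations, triplicate wells, 24 h. Medium removed, C13* cells (2 × 10^3/well) added, cocultured 24 h. Lysis by MTT; specific cytotoxicity = [OD(macrophages+C13*) − OD(macrophages)]/OD(C13*). Three experiments; IC50 by Litchfield–Wilcoxon.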
`COc1ccccc1-c1oc2c(CC(=O)O)cccc2c(=O)c1OC`: the IC50 entry is reported as “not detected”.
For the molecule `COc1c(-c2cccs2)oc2c(CC(=O)O)cccc2c1=O`, the 50% inhibitory concentration (IC50) entry was “not detected”.

System in the next experiment: not listed separately
Put plainly: Indirect antitumor effect was measured as cytotoxicity against human monocytes; not detected. It is filed as functional. A digest of the protocol:
(§3)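 Adherent human PBMC (Ficoll isolation, 2 h adherence, washed) pretreated 24 h with 25, 50, 100 μM in RPMI 1640/5% FCS, triplicate wells. Medium removed, C13* cells (2 × 10^3/well) cocultured 24 h, read by MTT. Three experiments; IC50 by Litchfield–Wilcoxon.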
As for `CC(C)Oc1c(-c2ccccc2)oc2c(CC(=O)O)cccc2c1=O`, the half-maximal inhibitory concentration (IC50) entry is “not detected”.
On the same count and under the same terms, the entry for `COc1cccc(-c2oc3c(CC(=O)O)cccc3c(=O)c2OC)c1` is “not detected”; for `CCOc1c(-c2ccccc2)oc2c(CC(=O)O)cccc2c1=O` it is “not detected”.
For `COc1c(-c2ccccc2Cl)oc2c(CC(=O)O)cccc2c1=O`, the concentration for half-maximal inhibition (IC50) entry is on record as “not detected”.

System in another experiment: not listed separately
In words: Potency ratio was determined against macrophages; more potent. It is filed as functional. A digest of the protocol: as §1
As to `COc1c(-c2cccc(Cl)c2)oc2c(CC(=O)O)cccc2c1=O`, the Potency ratio turned out to be 6.5.
Same read-out and setting: the result for `COc1c(-c2cccc(C)c2)oc2c(CC(=O)O)cccc2c1=O` reads 2.1.

System in a further experiment: not listed separately
Put plainly: Potency ratio was determined against human monocytes versus DMXAA (Dimethylxanthenone-4-acetic acid). The experiment is classed as functional. The procedure, abridged:
as §1
As for `COc1ccccc1-c1oc2c(CC(=O)O)cccc2c(=O)c1OC`, the Potency ratio turned out to be 0.7.
Same read-out and setting: the result for `COc1c(-c2cccc(C)c2)oc2c(CC(=O)O)cccc2c1=O` reads 1.2.

System in the next experiment: not listed separately
Put plainly: Potency ratio was determined against LoVoS versus FAA (Flavone acetic acid). It is filed as functional. A digest of the protocol: (§4)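 Ratio IC50(FAA)/IC50(analogue) from direct 24 h MTT cytotoxicity on the named line (LoVo S, LoVo R, 2008 or C13*), concentrations up to 500 μM. IC50 values and 95% confidence limits by Litchfield–Wilcoxon method; three experiments in triplicate.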
With `CC(C)Oc1c(-c2ccccc2)oc2c(CC(=O)O)cccc2c1=O`, the Potency ratio came out at 0.7.
Consider `COc1ccccc1-c1oc2c(CC(=O)O)cccc2c(=O)c1OC`, for which the Potency ratio came to 0.6.
For `COc1cccc(-c2oc3c(CC(=O)O)cccc3c(=O)c2OC)c1`, the Potency ratio worked out at 0.7.
On the same count and under the same terms, the figure for `CCOc1c(-c2ccccc2)oc2c(CC(=O)O)cccc2c1=O` is 0.9.
The same measure, in the same setting: the figure for `COc1c(-c2cccc(Cl)c2)oc2c(CC(=O)O)cccc2c1=O` is 1; for `COc1c(-c2ccccc2Cl)oc2c(CC(=O)O)cccc2c1=O` it is 0.9.
Still for that read-out and setting: the result for `COc1c(-c2cccc(C)c2)oc2c(CC(=O)O)cccc2c1=O` reads 0.8.

For a further experiment, the species on record is Mus musculus. In words: Indirect antitumor effect was measured as cytotoxicity with murine macrophages pretreated with compounds. The experiment is classed as functional. The procedure, abridged: as §2
In the case of `CC(C)Oc1c(-c2ccccc2)oc2c(CC(=O)O)cccc2c1=O`, the IC50 came out at 225 µM.
Turning to `COc1cccc(-c2oc3c(CC(=O)O)cccc3c(=O)c2OC)c1`, the half-maximal inhibitory concentration (IC50) was 182 µM.
Still for that read-out and setting: the result for `CCOc1c(-c2ccccc2)oc2c(CC(=O)O)cccc2c1=O` reads 431 µM.
Take `COc1c(-c2cccc(Cl)c2)oc2c(CC(=O)O)cccc2c1=O`: the IC50 turned out to be 239 µM.
As for `COc1c(-c2ccccc2Cl)oc2c(CC(=O)O)cccc2c1=O`, the IC50 is 284 µM.
Same read-out and setting: the figure for `COc1c(-c2cccc(C)c2)oc2c(CC(=O)O)cccc2c1=O` is 234 µM.

System in a further experiment: not listed separately
Put plainly: Indirect antitumor effect was measured as cytotoxicity with human monocytes pretreated with compounds. The experiment is classed as functional. The procedure, abridged: as §3
In the case of `COc1ccccc1-c1oc2c(CC(=O)O)cccc2c(=O)c1OC`, the concentration for half-maximal inhibition (IC50) came to 193 µM.
In the case of `COc1c(-c2cccc(Cl)c2)oc2c(CC(=O)O)cccc2c1=O`, the concentration for half-maximal inhibition (IC50) was 36.8 µM.
Take `COc1c(-c2cccc(C)c2)oc2c(CC(=O)O)cccc2c1=O`: the concentration for half-maximal inhibition (IC50) is 113 µM.
On the same count and under the same terms, the result for `COc1c(-c2cccs2)oc2c(CC(=O)O)cccc2c1=O` reads 213 µM.

A further experiment relates to C13. In words: Direct cytotoxicity against the selected tumor cell line c13* was determined especially on ovarian adenocarcinoma derived cells; not detected. It is filed as functional, cell-based, Homo sapiens.
For `CC(C)Oc1c(-c2ccccc2)oc2c(CC(=O)O)cccc2c1=O`, the IC50 entry is “not detected”.
As to `COc1ccccc1-c1oc2c(CC(=O)O)cccc2c(=O)c1OC`, the IC50 result is “not detected”.
On the same count and under the same terms, the entry for `COc1cccc(-c2oc3c(CC(=O)O)cccc3c(=O)c2OC)c1` is “not detected”.
Still for that read-out and setting: the result for `CCOc1c(-c2ccccc2)oc2c(CC(=O)O)cccc2c1=O` reads “not detected”; that for `COc1c(-c2cccc(Cl)c2)oc2c(CC(=O)O)cccc2c1=O`, “not detected”; that for `COc1c(-c2ccccc2Cl)oc2c(CC(=O)O)cccc2c1=O`, “not detected”.
Still for that read-out and setting: the entry for `COc1c(-c2cccc(C)c2)oc2c(CC(=O)O)cccc2c1=O` is “not detected”; for `COc1c(-c2cccs2)oc2c(CC(=O)O)cccc2c1=O` it is “not detected”.

The test system of a further experiment is 2008. In words: Direct cytotoxicity against the selected tumor cell line 2008 was determined especially on ovarian adenocarcinoma derived cells; not detected. The experiment is classed as functional, cell-based, Homo sapiens.
`CC(C)Oc1c(-c2ccccc2)oc2c(CC(=O)O)cccc2c1=O`: the IC50 result is listed as “not detected”.
`COc1ccccc1-c1oc2c(CC(=O)O)cccc2c(=O)c1OC`: the IC50 entry is “not detected”.
On the same count and under the same terms, the entry for `COc1cccc(-c2oc3c(CC(=O)O)cccc3c(=O)c2OC)c1` is “not detected”.
On the same count and under the same terms, the result for `CCOc1c(-c2ccccc2)oc2c(CC(=O)O)cccc2c1=O` reads “not detected”; that for `COc1c(-c2cccc(Cl)c2)oc2c(CC(=O)O)cccc2c1=O`, “not detected”; that for `COc1c(-c2ccccc2Cl)oc2c(CC(=O)O)cccc2c1=O`, “not detected”.
Same read-out and setting: the result for `COc1c(-c2cccc(C)c2)oc2c(CC(=O)O)cccc2c1=O` reads “not detected”; that for `COc1c(-c2cccs2)oc2c(CC(=O)O)cccc2c1=O`, “not detected”.

Another experiment concerns LoVo. Put plainly: In vitro cytotoxicity against the selected tumor cell line LoVoS arising from human colon adenocarcinoma was determined. The experiment is classed as functional, cell-based.
`CC(C)Oc1c(-c2ccccc2)oc2c(CC(=O)O)cccc2c1=O` displayed a half-inhibitory concentration (IC50) of 815 µM.
`COc1ccccc1-c1oc2c(CC(=O)O)cccc2c(=O)c1OC` showed a half-inhibitory concentration (IC50) of 980 µM.
`COc1cccc(-c2oc3c(CC(=O)O)cccc3c(=O)c2OC)c1` gave a half-inhibitory concentration (IC50) of 829 µM.
The same measure, in the same setting: the result for `CCOc1c(-c2ccccc2)oc2c(CC(=O)O)cccc2c1=O` reads 611 µM; that for `COc1c(-c2cccc(Cl)c2)oc2c(CC(=O)O)cccc2c1=O`, 534 µM; that for `COc1c(-c2ccccc2Cl)oc2c(CC(=O)O)cccc2c1=O`, 605 µM.
`COc1c(-c2cccc(C)c2)oc2c(CC(=O)O)cccc2c1=O` gave an IC50 of 697 µM.

System in the next experiment: not listed separately
In words: Potency ratio was determined against LoVoR versus FAA (Flavone acetic acid). It is filed as functional. A digest of the protocol: as §4
As for `CC(C)Oc1c(-c2ccccc2)oc2c(CC(=O)O)cccc2c1=O`, the Potency ratio was found to be 0.9.

Another experiment concerns LoVo. In words: In vitro cytotoxicity against the selected tumor cell line LoVoR arising from human colon adenocarcinoma was determined. It is filed as functional, cell-based.
Regarding `CC(C)Oc1c(-c2ccccc2)oc2c(CC(=O)O)cccc2c1=O`, half-maximal inhibition (IC50) was put at 407 µM.
On the same count and under the same terms, the figure for `COc1cccc(-c2oc3c(CC(=O)O)cccc3c(=O)c2OC)c1` is 514 µM; for `COc1c(-c2ccccc2Cl)oc2c(CC(=O)O)cccc2c1=O` it is 780 µM.
Same read-out and setting: the figure for `COc1c(-c2cccc(C)c2)oc2c(CC(=O)O)cccc2c1=O` is 648 µM.

System in the next experiment: not listed separately
In words: Potency ratio was determined against human monocytes versus DMXAA (Dimethylxanthenone-4-acetic acid); more potent. It is filed as functional. A digest of the protocol: as §1
For `COc1c(-c2cccc(Cl)c2)oc2c(CC(=O)O)cccc2c1=O`, the Potency ratio was determined as 3.7.

System in another experiment: not listed separately
Put plainly: Potency ratio was determined against LoVoR versus FAA (Flavone acetic acid); less potent. It is filed as functional. A digest of the protocol:
as §4
For the molecule `COc1ccccc1-c1oc2c(CC(=O)O)cccc2c(=O)c1OC`, the Potency ratio was 0.5.
Still for that read-out and setting: the result for `COc1cccc(-c2oc3c(CC(=O)O)cccc3c(=O)c2OC)c1` reads 0.7; that for `COc1c(-c2ccccc2Cl)oc2c(CC(=O)O)cccc2c1=O`, 0.5.
Same read-out and setting: the result for `COc1c(-c2cccc(C)c2)oc2c(CC(=O)O)cccc2c1=O` reads 0.6.

System in the next experiment: not listed separately
In words: Potency ratio was determined against human monocytes versus DMXAA (Dimethylxanthenone-4-acetic acid); less potent. The experiment is classed as functional. A digest of the protocol:
as §1
Turning to `COc1c(-c2cccs2)oc2c(CC(=O)O)cccc2c1=O`, the Potency ratio is reported as 0.6.

Another experiment has as its system LoVo. Put plainly: In vitro cytotoxicity against the selected tumor cell line LoVoR arising from human colon adenocarcinoma was determined.
`COc1ccccc1-c1oc2c(CC(=O)O)cccc2c(=O)c1OC` showed an IC50 of 794 µM.
